Assay [1] concerns HeLa. Put plainly: Antiproliferative activity against human HeLa cells after 72 hrs by MTT assay. It counts as functional, cell-based. Put shortly:
(§1)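 HeLa and SMMC-7721 cells in log phase were seeded at 4000-6000 cells/well. After 24 h, quadruplicate wells were treated with a series of concentrations for 72 h. DMSO stocks were 5 mmol/L, with final DMSO below 0.1%. MTT (10 mg/mL in PBS) was added for 4 h, medium replaced with DMSO, and OD read at 490 nm. IC50 came from at least five concentrations; mean and SD of at least three independent experiments.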
Background: Tetrazolium dyes change colour on reduction, which living cells bring about.

Assay [2] concerns SMMC-7721. Put plainly: Antiproliferative activity against human SMMC7721 cells after 72 hrs by MTT assay. It counts as functional, cell-based. To be noted: SMMC-7721, 72 h. Put shortly:
as §1

The subject of assay [3] is K562. Put plainly: Antiproliferative activity against human K562 cells after 72 hrs by MTT assay. It counts as functional, cell-based. To be noted: K562, 72 h. Put shortly:
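K562 cells were grown in RPMI 1640 with 10% FBS at 37 °C in 5% CO2, then seeded at 4000-6000 cells/well. Quadruplicate wells were exposed to drug for 72 h, with final DMSO below 0.1%. After 4 h with MTT, solubilizer (10% SDS, 5% isobutyl alcohol, 0.01 M HCl) was added for 12 h, then OD read at 490 nm. IC50 came from at least five concentrations; mean and SD of at least three experiments.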

The species entered for assay [4] is Sus scrofa. Put plainly: Competitive binding affinity to porcine brain tubulin at 0.1 to 10 uM preincubated for 1 hr followed by colchicine addition measured after 1 hr by fluorescence assay. Put shortly: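 Tubulin (4 μM) in 80 mM PIPES pH 6.9, 2 mM MgCl2 and 0.5 mM EGTA was preincubated 1 h at 37 °C with 0.1, 1, 5 or 10 μM test agent, with DMSO as control. Colchicine (10 μM) was then added for another 1 h at 37 °C. Tubulin-colchicine fluorescence was read at ex 340/em 435 nm and normalized to DMSO; at least three replicates, mean ± SD.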

The target in assay [5] is Tubulin (Homo sapiens) (UniProt P68371+Q9H4B7+P0DPH7+P68366+Q13509+Q71U36+P04350+Q3ZCM7+P07437+P68363+Q9BQE3+Q6PEY2+Q13885+Q9BVA1+Q9BUF5). Put plainly: Inhibition of tubulin (unknown origin) polymerization at 20 uM after 40 mins by fluorescence assay. It counts as protein-complex assay. Put shortly: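 Polymerization was run with a fluorescence kit. Compound, in duplicate, was warmed 1 min at 37 °C before adding cold tubulin mix (2 mg/mL tubulin, 80 mM PIPES pH 6.9, 2.0 mM MgCl2, 0.5 mM EGTA, 1.0 mM GTP, 15% glycerol). Fluorescence was read at ex 360/em 450 nm every minute for 1 h at 37 °C and scored at 40 min against 0.1% DMSO vehicle.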

pIC50: −log10 of the molar value. Activity calls are given as the source filed them. The calls are words filed in the database; no cut-off is given here.

The values that follow come from ChEMBL document CHEMBL4251573, “Synthesis and biological evaluation of N-substituted 3-oxo-1,2,3,4-tetrahydro-quinoxaline-6-carboxylic acid derivatives as tubulin polymerization inhibitors” (Eur J Med Chem, 2018).

What is called pIC50 is the negative decadic logarithm of the IC50, by convention in mol/L. A higher pIC50 goes with a low IC50.

Take `CCCCNC(=O)c1ccc2c(c1)NC(=O)CN2C(=O)c1ccc(OC)c(OC)c1`: the negative logarithm of the IC50 (pIC50) in assay [1], in assay [2] and in assay [3] was under 4.30 in each case.

As for `COC(=O)c1ccc2c(c1)NC(=O)CN2C(=O)c1ccc(OC)cc1`, the pIC50 in assay [1] was 5.08; in assay [2], 5.27; in assay [3] it was 5.11.

For `COC(=O)c1ccc2c(c1)NC(=O)CN2Cc1ccc(OC)cc1`, the negative-log IC50 (pIC50) in assay [1] was 4.79; in assay [2], 4.90; in assay [3] it was 4.36.

Regarding `COc1cc(CN2CC(=O)Nc3cc(C(=O)NC4CCCCC4)ccc32)cc(OC)c1OC`, the pIC50 in assay [1] was 4.38; in assay [2] it was 4.55; in assay [3], 4.37.

On to `COc1cc(C(=O)N2CC(=O)Nc3cc(C(=O)NC4CCCCC4)ccc32)cc(OC)c1OC`, for which the pIC50 in assay [1] was under 4.30; in assay [2], 4.39; in assay [3] it was under 4.30.

Take `COc1cccc2c1C(=O)c1c(O)c3c(c(O)c1C2=O)C[C@@](O)(C(=O)CO)C[C@@H]3O[C@H]1C[C@H](N)[C@H](O)[C@H](C)O1` [DOXORUBICIN]: the pIC50 in assay [2] was 5.80; in assay [3], 6.05.

For `COc1ccc(C(=O)N2CC(=O)Nc3cc(C(=O)Nc4ccccc4)ccc32)cc1OC`, the pIC50 in assay [1] is 4.60; in assay [2] it was 4.46; in assay [3] it was 4.37.

Consider `CCCCNC(=O)c1ccc2c(c1)NC(=O)CN2C(=O)c1cc(OC)c(OC)c(OC)c1`, for which the figures for the pIC50 in assay [1], in assay [2] and in assay [3] were under 4.30, 4.37 and under 4.30, respectively.

Take `COc1cc(C(=O)N2CC(=O)Nc3cc(C(=O)N4CCOCC4)ccc32)cc(OC)c1OC`: the pIC50 was under 4.30 in assay [1], 4.41 in assay [2] and under 4.30 in assay [3].

Regarding `COC(=O)c1ccc2c(c1)NC(=O)CN2C(=O)Cc1cc(OC)c(OC)c(OC)c1`, the pIC50 in assay [1] is 4.40; in assay [2], 5.04; in assay [3] it was 4.34.

Take `CC(=O)O[C@H]1C(=O)[C@@]2(C)[C@H]([C@H](OC(=O)c3ccccc3)[C@]3(O)C[C@H](OC(=O)[C@H](O)[C@@H](NC(=O)c4ccccc4)c4ccccc4)C(C)=C1C3(C)C)[C@]1(OC(C)=O)CO[C@@H]1C[C@@H]2O`: in assay [4], the outcome was inactive.

As to `COc1ccc(C(=O)N2CC(=O)Nc3cc(C(=O)N4CCOCC4)ccc32)cc1OC`, the pIC50 was 4.46 in assay [1], 4.46 in assay [2] and under 4.30 in assay [3].

As for `COc1cc(C(=O)N2CC(=O)Nc3cc(C(=O)Nc4ccccc4)ccc32)cc(OC)c1OC`, the pIC50 is 4.58 in assay [1], 4.42 in assay [2] and under 4.30 in assay [3].

As for `COC(=O)c1ccc2c(c1)NC(=O)CN2C(=O)c1ccc(OC)c(OC)c1`, the pIC50 in assay [1] is 5.85; in assay [2], 5.88; in assay [3], 5.52. The inhibition result in assay [5] is “Active”.

For the molecule `COc1cc(CN2CC(=O)Nc3cc(C(=O)O)ccc32)cc(OC)c1OC`, the pIC50 was 4.49 in assay [1], 4.41 in assay [2] and 4.44 in assay [3].

For `CCCCNC(=O)c1ccc2c(c1)NC(=O)CN2Cc1cc(OC)c(OC)c(OC)c1`, the pIC50 is 4.43 in assay [1], 4.40 in assay [2] and 4.37 in assay [3].

For the molecule `COC(=O)c1ccc2c(c1)NC(=O)CN2Cc1cc(OC)c(OC)c(OC)c1`, the pIC50 is 5.56 in assay [1], 5.57 in assay [2] and 5.47 in assay [3]. Further, the inhibition entry in assay [5] was “Active”.

For the molecule `COC(=O)c1ccc2c(c1)NC(=O)CN2Cc1ccc(OC)c(OC)c1`, the pIC50 in assay [1] was 4.42; in assay [2] it was 4.48; in assay [3], 4.36.

For the molecule `COc1ccc(/C=C\c2cc(OC)c(OC)c(OC)c2)cc1O` [COMBRETASTATIN A4], the figures for the pIC50 in assay [2] and in assay [3] were 8.42 and 7.89, respectively.

Regarding `COC(=O)c1ccc2c(c1)NC(=O)CN2C(=O)c1ccc(F)cc1`, the pIC50 in assay [1] was 4.80; in assay [2] it was 5.11; in assay [3], 5.01.
